ChEMBL document CHEMBL4270606, “Pyridine bioisosteres of potent GluN2B subunit containing NMDA receptor antagonists with benzo[7]annulene scaffold” (Eur J Med Chem, 2018)

Legend:
[1] = target: Glutamate NMDA receptor; GRIN1/GRIN2B (Homo sapiens, UniProt Q05586+Q13224); assay: Displacement of [3H]-ifenprodil from GluN1a/GluN2B (unknown origin) expressed in L(tk-) cell membranes after 120 mins by scintillation counting analysis
Sus scrofa = species: Sus scrofa; assay: Displacement of [3H]-(+)-MK-801 from PCP binding site of NMDA receptor in pig brain cortex membranes at 1 uM after 120 mins by solid scintillation counting relative to control; format: cell membranes
Summary of the method: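 Single 1 µM test concentration: inhibition (%) of 2 nM [3H]-(+)-MK-801 binding to pig brain cortex membranes (about 100 µg protein). Buffer was 5 mM TRIS/1 mM EDTA, pH 7.5, at rt. Nonspecific binding defined with 10 µM unlabeled (+)-MK-801. Bound radioactivity collected by filtration and counted by solid scintillation.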

[2] = Displacement of [3H]-(+)-MK-801 from PCP binding site of NMDA receptor in pig brain cortex membranes after 120 mins by solid scintillation counting; format: cell membranes, Sus scrofa
Summary of the method: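 Pig brain cortex membranes (about 100 µg protein) incubated with 2 nM [3H]-(+)-MK-801 and test compound at 10^-5 to 10^-9 mol/L (final) in 5 mM TRIS/1 mM EDTA, pH 7.5, at rt with shaking. Nonspecific binding defined with 10 µM unlabeled (+)-MK-801. Filtration, melted solid scintillator, [3H] counting. Duplicates. IC50 by non-linear regression, converted to Ki via Cheng-Prusoff (Kd 2.26 nM). Mean ± SEM of three experiments.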

[3] = target: Sigma non-opioid intracellular receptor 1 (Cavia porcellus, UniProt Q60492); assay: Displacement of [3H]-(+)-pentazocine from sigma1 receptor in guinea pig brain cortex membrane after 120 mins by scintillation counting method; format: cell membranes
[4] = target: T1, Sigma intracellular receptor 2 (Rattus norvegicus, UniProt Q5U3Y7); assay: Displacement of [3H]-di-o-tolylguanidine from sigma2 receptor in rat liver membranes incubated for 120 mins by scintillation counting method; format: cell membranes, Membrane
T1 sequence (Q5U3Y7 whole entry): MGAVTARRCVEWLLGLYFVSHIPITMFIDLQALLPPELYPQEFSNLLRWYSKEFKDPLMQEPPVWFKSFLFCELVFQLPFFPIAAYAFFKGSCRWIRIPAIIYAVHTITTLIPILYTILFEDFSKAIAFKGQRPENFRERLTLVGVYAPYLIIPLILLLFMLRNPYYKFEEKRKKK

Chain of Sigma non-opioid intracellular receptor 1 (Q60492 whole entry): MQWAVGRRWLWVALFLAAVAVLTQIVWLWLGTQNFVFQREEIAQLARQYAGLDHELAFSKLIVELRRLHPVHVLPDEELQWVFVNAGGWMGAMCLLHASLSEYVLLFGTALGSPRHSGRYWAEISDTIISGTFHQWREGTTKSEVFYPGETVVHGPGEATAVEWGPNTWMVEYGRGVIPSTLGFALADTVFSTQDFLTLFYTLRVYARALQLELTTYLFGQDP
Chain of Glutamate NMDA receptor; GRIN1/GRIN2B (Q13224 whole entry, other chains not shown): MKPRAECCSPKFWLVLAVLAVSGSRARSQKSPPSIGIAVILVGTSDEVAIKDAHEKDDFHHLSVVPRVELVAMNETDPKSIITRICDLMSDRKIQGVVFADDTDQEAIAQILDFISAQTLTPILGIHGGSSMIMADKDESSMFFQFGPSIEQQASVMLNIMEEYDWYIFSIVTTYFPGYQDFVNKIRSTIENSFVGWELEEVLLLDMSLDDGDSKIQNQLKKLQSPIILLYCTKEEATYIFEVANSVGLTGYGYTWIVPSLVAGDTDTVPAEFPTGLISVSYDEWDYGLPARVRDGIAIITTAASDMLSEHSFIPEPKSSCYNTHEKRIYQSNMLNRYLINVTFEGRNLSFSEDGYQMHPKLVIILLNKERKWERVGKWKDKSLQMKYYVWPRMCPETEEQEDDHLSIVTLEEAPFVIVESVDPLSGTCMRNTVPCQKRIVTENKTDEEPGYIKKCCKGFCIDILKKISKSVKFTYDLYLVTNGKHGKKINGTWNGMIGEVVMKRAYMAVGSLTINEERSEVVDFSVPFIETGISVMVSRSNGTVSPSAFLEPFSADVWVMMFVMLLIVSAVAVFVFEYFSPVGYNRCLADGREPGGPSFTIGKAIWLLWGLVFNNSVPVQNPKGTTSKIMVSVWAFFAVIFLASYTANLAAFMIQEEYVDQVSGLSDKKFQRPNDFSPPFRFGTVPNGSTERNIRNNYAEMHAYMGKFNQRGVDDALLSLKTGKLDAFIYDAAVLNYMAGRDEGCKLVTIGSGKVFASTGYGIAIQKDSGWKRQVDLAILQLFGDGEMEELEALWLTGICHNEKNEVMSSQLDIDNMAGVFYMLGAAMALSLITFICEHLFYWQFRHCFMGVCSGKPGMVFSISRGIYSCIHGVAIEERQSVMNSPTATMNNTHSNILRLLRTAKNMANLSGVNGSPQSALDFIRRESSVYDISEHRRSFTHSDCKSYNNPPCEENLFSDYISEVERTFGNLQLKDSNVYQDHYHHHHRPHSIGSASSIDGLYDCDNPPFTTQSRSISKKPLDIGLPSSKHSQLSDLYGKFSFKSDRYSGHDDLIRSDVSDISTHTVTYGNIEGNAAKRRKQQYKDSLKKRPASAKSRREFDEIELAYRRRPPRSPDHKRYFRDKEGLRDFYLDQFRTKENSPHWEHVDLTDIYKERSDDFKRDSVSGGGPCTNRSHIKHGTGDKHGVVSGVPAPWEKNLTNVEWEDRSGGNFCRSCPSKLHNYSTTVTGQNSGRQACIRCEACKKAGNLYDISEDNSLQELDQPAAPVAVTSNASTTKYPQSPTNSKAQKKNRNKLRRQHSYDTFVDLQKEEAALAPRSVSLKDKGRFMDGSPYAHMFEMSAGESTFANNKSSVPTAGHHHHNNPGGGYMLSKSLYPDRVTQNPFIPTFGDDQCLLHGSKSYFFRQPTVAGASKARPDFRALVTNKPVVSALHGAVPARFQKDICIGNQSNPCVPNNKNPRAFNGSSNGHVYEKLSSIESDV

Row | SMILES | Ki [1] [nM] | inhibition (Sus scrofa) [%] | IC50 [2] [nM] | Ki [3] [nM] | Ki [4] [nM]
1 | CN(CCCCc1ccccc1)C1CCc2cccnc2CC1 (stereo not given) | 477 | 5 | > 1000 | 263 | 115
2 | CN(CCCc1ccccc1)C1CCc2cccnc2CC1 (stereo not given) | 445 | 0 | > 1000 | 261 | 68
3 | c1ccc(CNC2CCc3cccnc3CC2)cc1 (stereo not given) | > 1000 | 0 | > 1000 | 942 | 490

The next molecules have a lower Ki [1] than those just listed; values first:

Row | Ki [1] [nM] | inhibition (Sus scrofa) [%] | IC50 [2] [nM] | Ki [3] [nM] | Ki [4] [nM] | SMILES
4 | 302 | 10 | > 1000 | 992 | 276 | c1ccc(CCCNC2CCc3cccnc3CC2)cc1 (stereo not given)
5 | 149 | 8 | > 1000 | 214 | 68 | c1ccc(CCCCNC2CCc3cccnc3CC2)cc1 (stereo not given)
